Results as given in article PMC2664388 (Pharmaceutical research, 2008).
Where two headings read alike, the source gives them in different places.

Experiments:
[1] = Trans-epithelial electrical resistance; format: in vitro ADME, New Zealand albino rabbits; settings: transport buffers with or without 5% HP-β-CD, 3h
[2] = Corneal permeation, side-bi-side diffusion apparatus; format: in vitro ADME, New Zealand albino rabbits; settings: for Transcorneal permeability: 150μM in DPBS with 5% HP-β-CD, 34°C
[3] = Permeation across sclera/choroid/RPE, Valia-Chein side-bi-side cells; settings: for Permeability across sclera/choroid/RPE: 150μM in DPBS with 5% HP-β-CD, 37°C
[4] = Aqueous solubility, shake flask method; format: physicochemical; settings: 25°C, 24h
[5] = Phase solubility with HP-β-CD; format: physicochemical
[6] = pH solution stability in buffers; format: physicochemical
How it was run: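 Test compound (25 μL of a 1 mg/mL stock) was added to 5 mL of USP buffer pre-equilibrated at 25 or 40°C. Content was measured by RP-HPLC on a C18 column with UV at 284 nm. The mobile phase was 20 mM KH2PO4 (pH 2.5) and acetonitrile at 75:25, run at 1 mL/min.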

[7] = Stability in ocular tissue homogenates; format: in vitro ADME, New Zealand albino rabbits; settings: 37°C, after 15h, 1mg/mL protein
[8] = Transscleral permeation, Valia-Chein side-bi-side cells; format: in vitro ADME, New Zealand albino rabbits; settings: 150μM in DPBS with 5% HP-β-CD, 37°C
[9] = sonicated 15min, equilibration 4 days; ref 29 Tommasini et al.; cited from earlier work
[10] = sonicated 15min, equilibration 4 days; ref 29 Tommasini et al.; cited from earlier work; remark: listed apart in the source
[11] = ref 21 Serra et al., cited from earlier work
[12] = oral administration, cumulative urinary recovery; ref 14 Ameer et al.; cited from earlier work

Structure (SMILES): CC(O)COC[C@H]1O[C@@H]2O[C@H]3[C@H](O)[C@@H](O)[C@@H](O[C@H]4[C@H](O)[C@@H](O)[C@@H](O[C@H]5[C@H](O)[C@@H](O)[C@@H](O[C@H]6[C@H](O)[C@@H](O)[C@@H](O[C@H]7[C@H](O)[C@@H](O)[C@@H](O[C@H]8[C@H](O)[C@@H](O)[C@@H](O[C@H]1[C@H](O)[C@H]2O)O[C@@H]8COCC(C)O)O[C@@H]7COCC(C)O)O[C@@H]6COCC(C)O)O[C@@H]5COCC(C)O)O[C@@H]4COCC(C)O)O[C@@H]3COCC(C)O (stereo partly drawn) [HP-β-CD, 2-hydroxypropyl-beta-cyclodextrin]
- TEER of corneas [1]: 5±0.3 KΩcm^2

Structure (SMILES): OCC(O)C(O)C(O)C(O)[14CH2]O (stereo not drawn) [[^14C]mannitol]
- Mean percent cumulative amount transported per hour across the cornea ([2]; 0.5 μCi/mL, 3h experiment): 1±0.15 percent per hour
- Mean percent cumulative amount transported per hour across the sclera/choroid/RPE ([3]; 0.5 μCi/mL): 0.1±0.04 percent per hour

Structure (SMILES): COc1ccc([C@@H]2CC(=O)c3c(O)cc(O[C@@H]4O[C@H](CO[C@@H]5O[C@@H](C)[C@H](O)[C@@H](O)[C@H]5O)[C@@H](O)[C@H](O)[C@H]4O)cc3O2)cc1O [hesperidin, hesperetin 7-rutinoside]
- Saturation Solubility ([4]; Water (0% HP-β-CD)): 4.95 ± 0.99 µg/mL
- Saturation Solubility ([4]; pH 1.21, 200 mM buffer): 4.15 ± 0.34 µg/mL
- Saturation Solubility ([4]; pH 3.11, 200 mM buffer): 8.44 ± 0.47 µg/mL
- Saturation Solubility ([4]; pH 5.12, 200 mM buffer): 5.96 ± 1.92 µg/mL
- Saturation Solubility ([4]; pH 7.48, 200 mM buffer): 5.26 ± 0.31 µg/mL
- Saturation Solubility ([4]; pH 9.11, 200 mM buffer): 8.93 ± 0.73 µg/mL
- Fold Increase in solubility ([5]; 1 %w/v HP-β-CD): 9
- Hesperidin Solubility ([5]; 1 %w/v HP-β-CD in water, 25°C, 24h): 42.97 ± 4.28 µg/mL
- Fold Increase in solubility ([5]; 2.5 %w/v HP-β-CD): 18
- Hesperidin Solubility ([5]; 2.5 %w/v HP-β-CD in water, 25°C, 24h): 83.34 ± 6.34 µg/mL
- Fold Increase in solubility ([5]; 5 %w/v HP-β-CD): 37
- Hesperidin Solubility ([5]; 5 %w/v HP-β-CD in water, 25°C, 24h): 169.90 ± 25.36 µg/mL
- Fold Increase in solubility ([5]; 7.5 %w/v HP-β-CD): 48
- Hesperidin Solubility ([5]; 7.5 %w/v HP-β-CD in water, 25°C, 24h): 219.03 ± 15.62 µg/mL
- Fold Increase in solubility ([5]; 10 %w/v HP-β-CD): 55
- Hesperidin Solubility ([5]; 10 %w/v HP-β-CD in water, 25°C, 24h): 252.77 ± 8.81 µg/mL
- Fold Increase in solubility ([5]; 15 %w/v HP-β-CD): 76
- Hesperidin Solubility ([5]; 15 %w/v HP-β-CD in water, 25°C, 24h): 348.55 ± 5.28 µg/mL
- Hesperidin Solubility ([5]; 20 %w/v HP-β-CD in water, 25°C, 24h): 431.97 ± 0.43 µg/mL
- Binding constant (K) with HP-β-CD, 1:1 complex ([5]; from phase solubility plot, 25°C, 24h): 625 ± 78 M⁻¹
- Stability in aqueous solutions (decrease in hesperidin content) ([6]; pH 1.2, 3, 5, 7.4, 25 and 40°C, upto 2 months): did not demonstrate any decrease
- Degradation rate constant ([6]; pH 9, 25°C): 0.03 day⁻¹
- Half-life ([6]; pH 9, 25°C): 23 days
- Degradation rate constant ([6]; pH 9, 40°C): 0.15 day⁻¹
- Half-life ([6]; pH 9, 40°C): 4.5 days
- Hesperetin generation, or decrease in hesperidin concentrations, in the homogenates [7]: not observed
- Transcorneal permeability ([2]; apical to basolateral (A-B)): 1.11±0.86×10^−6 cm/s
- Transcorneal permeability ([2]; basolateral to apical (B-A)): 1.16±0.05×10^−6 cm/s
- Permeability across sclera alone [8]: 10.2±2.1×10^−6 cm/s
- Intrinsic solubility [9]: 36 µM
- Binding constant with HP-β-CD [10]: 60 M⁻¹
- pKa ([11]; all of the alcoholic hydroxyl groups): greater than 11.5
- pKa ([11]; two phenolic hydroxyl groups): 10±0.2
- Bioavailability [12]: < 25%
- Permeability across sclera/choroid/RPE ([3]; RPE to sclera (R-S) direction): 1.52±0.78×10^−6 cm/s
- Permeability across sclera/choroid/RPE ([3]; sclera to RPE (S-R) direction): 0.82±0.69×10^−6 cm/s
